Assay outcomes from PubChem BioAssay.
Compounds with a hit are over-represented: about 29% of the library has one in this group of screens.
Ecoli tolC: growth inhibitors of E. coli BW25113 tolC mutant | hit rate 2.2% among 65,000 | growth inhibition, % at 10 µM (by protocol) | AID 573 | OD615;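 active = growth inhibition at or above a cutoff equal to the mean over every tested compound plus 3 SD, cut at about 60% in these data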;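 note: growth measured after 20 h incubation at 37 °C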
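Material: E. coli BW25113 ΔtolC::kan, tolC deletion mutant strain. Measure: percent growth inhibition. Schedule: 37 °C, 20 h exposure. Doses: single-point testing at 10 µM. Signal: A615 absorbance measurement. Buffer or medium: kanamycin-containing LB broth (50 µg/mL).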
CYP2C9 act: increases human cytochrome P450 2C9 activity. AID 1024. recombinant CYP2C9, luciferin-H conversion, luminescence; active compounds read high; factor 1 = untreated enzyme, 0 = blocked. hit rate 1.4% among 96,000. activation factor at 5 µM. P11712;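 active = activation factor of 2 or more for CYP2C9 at a 5 µM dose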;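 note: 0 = sulfaphenazole-blocked wells and 1 = vehicle-only wells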
Target sequence (P11712 whole entry, looked up): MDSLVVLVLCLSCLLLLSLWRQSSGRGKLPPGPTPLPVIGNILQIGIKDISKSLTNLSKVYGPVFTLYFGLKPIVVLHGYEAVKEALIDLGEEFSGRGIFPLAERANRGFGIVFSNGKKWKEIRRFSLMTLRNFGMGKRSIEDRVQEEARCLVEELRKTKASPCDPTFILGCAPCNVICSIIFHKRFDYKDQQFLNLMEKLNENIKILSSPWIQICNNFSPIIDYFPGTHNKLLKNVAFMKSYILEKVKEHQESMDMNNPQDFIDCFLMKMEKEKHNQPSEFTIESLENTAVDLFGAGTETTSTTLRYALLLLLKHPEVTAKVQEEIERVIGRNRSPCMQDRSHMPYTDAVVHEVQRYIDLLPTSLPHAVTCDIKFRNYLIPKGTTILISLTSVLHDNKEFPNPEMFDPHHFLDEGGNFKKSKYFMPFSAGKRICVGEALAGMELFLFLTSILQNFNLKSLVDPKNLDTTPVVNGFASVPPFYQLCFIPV
CYP2C19 act: activators of human cytochrome P450 2C19 | AID 1025 | activation factor at 5 µM | 96,000 tested, under 10 active | P33261 | recombinant CYP2C19, luciferin-H EGE luminescence; active compounds read high; 0 = fully inhibited enzyme, 1 = untreated enzyme;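 active = activation factor of at least 2 at 5 µM in the primary screen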;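 note: 0 = wells with 2.5 mM tranylcypromine and 1 = vehicle-only wells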
CYP2C19 inh: inhibitors of human CYP2C19 | AID 778 | CYP2C19 Supersomes, luciferin-H EGE luminescence, 30 min | inhibition, % at 5 µM | hit rate 21% among 96,000;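 active = CYP2C19 inhibition above a set limit at 5 µM in the primary screen, cut at about 50% in these data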;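 note: plate controls were negative control wells for no effect and 2.5 mM tranylcypromine positive control for full effect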
Ecoli WT expand: E. coli BW25113 growth inhibition, expanded screen | OD600 absorbance | growth inhibition, % at 100 µM | hit rate 0.15% among 98,000;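 active = growth inhibition above about 50% at one test dose, limit read from the data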;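 note: growth measured after 20 h incubation at 37 °C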
CYP2C9 inhib: human CYP2C9 inhibition. P11712. CYP2C9 Supersomes, luciferin-H conversion, luminescence. inhibition, % at 5 µM. hit rate 20% among 96,000;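 active = blocking of liver enzyme CYP2C9 beyond about 50% at 5 µM, limit read from the data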
An asterisk follows results filed as active; nt = not tested or not shown.

SMILES	Ecoli tolC	CYP2C9 act	CYP2C19 act	CYP2C19 inh	Ecoli WT expand	CYP2C9 inhib
O=c1[nH]c2cc3c(cc2cc1CN(CC1CCCO1)S(=O)(=O)c1ccccc1)OCCO3 (stereo not drawn)	-2	0.7	0.9	9	-8	25
COc1ccccc1-c1nc(-c2ccccn2)no1	1	0.7	0.2	79*	7	31
O=C(Oc1ccc(OC(=O)c2ccncc2)cc1)c1ccncc1	-14	nt	nt	nt	nt	nt
Cc1ccc(N(C)C(=O)N2CCN(S(=O)(=O)c3c(C)cc(C)cc3C)CC2)cc1	nt	0.3	0.4	64*	-5	75*
COc1ccccc1N1CCN(C(=O)C2c3ccccc3Oc3ccccc32)CC1	15	0	0	98*	-2	100*
O=S(=O)(NC1CCCc2ccccc21)c1cnc[nH]1 (stereo not drawn)	-24	0.5	0.3	68*	3	52*
O=S(=O)(c1ccccc1)N1CCN(c2nc3ccccc3s2)CC1	nt	1.1	0.9	12	-2	-8
COc1ccc(OC)c(C2=NOC(C(=O)Nc3cccc(C(C)=O)c3)C2)c1 (stereo not drawn)	-5	2.3*	0.5	52*	0	-134
Cc1ccc(S(=O)(=O)N(CC(=O)Nc2cccc(N(C)S(C)(=O)=O)c2)c2ccc(Cl)c(Cl)c2)cc1	nt	0	0.2	80*	-7	100*
Cc1ccccc1Oc1cccc(C(=O)/C(C#N)=C/N(C)C)c1	nt	0.2	0.1	89*	5	79*
Cc1ccc(NS(=O)(=O)c2ccc(NC(=O)c3ccc(Br)o3)cc2)c(C)c1	18	0.3	0.9	8	-6	67*
Cc1cc(NC(=O)CN2CCOCC2)n(-c2nc3ccccc3s2)n1	nt	0.6	0.9	8	0	40
COc1cc(C)c(Cl)cc1S(=O)(=O)NCC1CCCO1 (stereo not drawn)	0	1.5	0.1	94*	-1	-46
CCCCCC1CC(CC#CCN2CCOCC2)C(=O)O1 (stereo not drawn)	3	nt	nt	nt	-11	nt
Cc1nc2sccn2c1P(c1c(C)nc2sccn12)c1c(C)nc2sccn12	-1	0.4	0.3	72*	nt	63*
CC(C)CCn1c(CN2CCN(Cc3ccccc3)CC2)nc2c1c(=O)[nH]c(=O)n2C	0	0.8	0.9	14	-5	25
CCn1c(COc2cccc(C)c2C)nnc1SCC(=O)N1CCN(c2ccc(OC)cc2)CC1	nt	1	0.9	6	-22	-4
O=C1C(c2ccc(F)cc2)N(CC2COc3ccccc3O2)C(=O)CN1C1CCCCC1 (stereo not drawn)	nt	0.7	1	-2	-4	28
CC(=O)C1=C(C)Nc2ncnn2C1c1ccccc1OCc1ccccc1 (stereo not drawn)	23	0.8	0.5	54*	-1	24
CC(C)NC(=O)C(=O)NCCc1ccc(Cl)cc1	nt	1	0.1	92*	6	2
CC(C)CCN1C(=O)c2ccc(C(=O)OCn3nnc4ccccc4c3=O)cc2C1=O	7	0.9	0.9	8	-14	10
COc1ccc(CCN2CC(C(=O)NCc3ccco3)CC2=O)cc1OC (stereo not drawn)	nt	0.9	0.9	10	10	9
CCOC(=O)N1CCN(S(=O)(=O)c2cc(Br)cc3c2N(C(C)=O)C(C)C3)CC1 (stereo not drawn)	25	0.5	0.4	64*	13	50
COc1ccccc1C(=O)NCCNC(=O)c1ccco1	2	nt	nt	nt	9	nt
CCC(CC)COC(=O)C(C#N)c1nc2ccccc2nc1N1CCOCC1 (stereo not drawn)	58	0.5	0.4	56*	-29	48
SMILES	Ecoli tolC	CYP2C9 act	CYP2C19 act	CYP2C19 inh	Ecoli WT expand	CYP2C9 inhib
O=C1CCCN1c1cc(Cl)ccc1Cl	6	1.5	1.1	-15	4	-48
Cc1ccccc1CN(c1ccc(C(=O)Nc2ccccc2C(=O)NCc2ccco2)cc1)S(C)(=O)=O	nt	0.2	0	99*	-11	83*
CCOc1cc(/C=N/NS(=O)(=O)c2ccccc2)ccc1OS(=O)(=O)c1ccc(C)cc1	nt	0	0	99*	-12	100*
CCOc1ccc(-c2nnn(CC(=O)NCc3cccs3)n2)cc1	0	0.9	0.6	44	-2	8
CCn1c(SCC(=O)c2c[nH]c3ccccc23)nnc1-c1cccs1	-1	0.9	0.3	70*	-4	14
O=S(=O)(c1ccc(Cl)s1)N1CCc2ccccc2C1	nt	0.9	0.3	67*	3	11
CCC1CCCCN1C(=O)COC(=O)c1cc2ccccc2cc1O (stereo not drawn)	48	1.2	0.5	53*	-11	-22
Cc1ccc(NC(=O)CSc2nnc(-c3ccncc3)o2)cc1	nt	0.5	0	98*	7	51*
CC12CC(NC(=O)N1CCc1ccccc1)c1cc(Cl)ccc1O2 (stereo not drawn)	-13	nt	nt	nt	-4	nt
CCCCCC/C(=N\NS(C)(=O)=O)c1ccccc1	nt	0.7	0.8	17	-4	35
Cc1ccc2c(CC(=O)NC3=NCCS3)coc2c1	7	0.7	0.6	38	3	29
COc1ccc(OC)c2c1C(=O)c1ccccc1C2=O	nt	0.8	0.9	7	2	18
COc1cc(C(=O)NC(=S)Nc2ccc3oc(=O)ccc3c2)cc(OC)c1OC	nt	1	1	2	-8	3
CCCCCC(C)n1[nH]c(=O)c2c(C)cc(C)nc21 (stereo not drawn)	3	0.3	0	98*	9	66*
COC(=O)c1nn(-c2ccccc2)c(=O)cc1Oc1ccccc1	nt	0.9	0.9	11	4	6
COc1cc(CNCCc2ccccc2F)ccc1OCc1ccc(Cl)nc1	nt	0.7	0.2	76*	4	33
N#Cc1ccccc1Cn1c(=O)n(C2CCCC2)c(=O)c2ccccc21	nt	0	0.1	86*	-10	96*
CC(=O)c1c(N)c(C#N)c(C)n1-c1ccc(Br)cc1	-12	1	0.1	94*	3	4
CCOC(=O)N1CCN(C(=O)CSCC(=O)N=c2sc3cc(OC)ccc3n2C)CC1	10	nt	nt	nt	nt	nt
O=C(Nc1ccc(Oc2ccccc2)cc1)C1CCCO1 (stereo not drawn)	3	0.8	0.4	58*	2	15
CC(C)Cn1cc(C(=O)NCC2CCCO2)c2c3ccccc3n(C)c2c1=O (stereo not drawn)	-40	0.7	0.8	24	-4	26
